TCR-CD3 inh: blocks the human TCR-CD3 interaction | TAMRA-labeled TCR probe fluorescence, biochemical | inhibition, % at 9.4 µM | hit rate 0.37% among 360,000 | AID 651800;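 note: recombinant mutant TCR 2C K166C tagged with TAMRA read by polarization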
HTRA1 inh: HTRA1 (human) protease inhibition | Q92743 | recombinant HTRA1, FP-rhodamine activity-based probe, fluorescence polarization | inhibition, % at 5.96 µM | AID 504803 | hit rate 0.5% among 340,000; in the data active = inhibition above about 36%
mABHD4 FP: inhibitors of mouse ABHD4 | hit rate 0.54% among 370,000 | inhibition, % at 8.92 µM | purified mABHD4, FP-Rh probe fluorescence polarization;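 active = inhibition exceeding the mean over every tested compound plus 3 SD, cut at about 30% in these data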
Target sequence (Q8VD66 whole entry, looked up): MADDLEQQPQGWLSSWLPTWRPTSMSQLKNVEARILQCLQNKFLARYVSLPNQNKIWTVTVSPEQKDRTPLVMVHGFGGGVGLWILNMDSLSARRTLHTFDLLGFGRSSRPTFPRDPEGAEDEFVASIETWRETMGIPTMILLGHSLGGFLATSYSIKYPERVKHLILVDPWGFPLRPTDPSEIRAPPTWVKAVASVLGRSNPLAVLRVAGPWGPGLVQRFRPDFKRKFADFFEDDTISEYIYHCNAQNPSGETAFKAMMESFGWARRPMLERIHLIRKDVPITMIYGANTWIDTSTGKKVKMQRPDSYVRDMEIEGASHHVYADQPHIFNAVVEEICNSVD
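Test system: mABHD4 protein; Read-out basis: % inhibition; Incubation: 45 min + 60 min at 25 °C; Repeats: single replicate; Technique: fluorescence polarization with parallel and perpendicular emission, 525/598 nm; Compound: 8.92 µM, single dose; Benchmarks: full inhibition S159A mutant plus DMSO, zero as sample-well median.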
pPAFAH inh: pPAFAH (human) enzyme inhibition. Q13093. recombinant pPAFAH, FP-rhodamine probe fluorescence polarization. inhibition, % at 3.39 µM. hit rate 1.5% among 330,000. AID 463082;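 active = inhibition above the mean inhibition across the screen plus 3 SD, cut at about 25% in these data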;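 note: inhibitors block binding of the rhodamine activity-based probe so polarization drops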
SIAE inh: inhibitors of human sialic acid acetylesterase SIAE. Q9HAT2. AID 1053197. inhibition, % at 9.66 µM. hit rate 0.69% among 370,000. SIAE FP-Rh probe binding, fluorescence polarization;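 active = inhibition above a cutoff: mean of compounds within the control limits plus 3 SD of those, cut at about 17% in these data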
HTRA1 inh conf: HTRA1 (human) inhibition, confirmation. recombinant HTRA1, FP-rhodamine activity-based probe, fluorescence polarization. hit rate 66% among 1,600. inhibition, % at 5.96 µM. AID 540248. shares compounds with HTRA1 inh;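 active = mean inhibition over three repeats above a set limit taken from the earlier primary screen, cut at about 37% in these data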;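 note: inhibitors block probe binding so polarization drops and inhibition rises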
BSA probe FL: BSA probe counter-screen for TCR-CD3 inhibitors; TAMRA-labeled BSA probe fluorescence counterscreen; hit rate 10% among 1,200; shares compounds with TCR-CD3 inh; inhibition, % at 9.4 µM; in the data active = inhibition above about 23%
TCR-CD3 inh conf: confirmation of human TCR-CD3 interaction inhibitors; shares compounds with TCR-CD3 inh; inhibition, % at 9.4 µM; AID 652036; TAMRA-labeled TCR probe fluorescence binding assay; hit rate 48% among 1,200
ABHD4 confirm: confirmation of mouse ABHD4 inhibitors; shares compounds with mABHD4 FP; inhibition, % at 8.92 µM; purified mABHD4, FP-Rh probe fluorescence polarization; hit rate 55% among 1,800;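 active = mean inhibition across replicates above the hit cutoff set in the primary screen, cut at about 30% in these data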
Of the large screens only hits and unclear results are named; the others gave an inactive call (follow-up assays come after a bar, where shown). Shown are actives, neighbours in structure and some others; about 2.3% of the full set was active somewhere. Cut-off read from the data, not from the text of the source, unless noted: active = inhibition above about 19%; inactive = the rest.

COCC(=O)N(C)[C@H]1C[C@H]2c3[nH]c4c(-c5ccccc5)cccc4c3CCN2C(=O)[C@H]1[C@H](C)O	none (no result: HTRA1 inh, pPAFAH inh)
C=CCn1c(SCC(=O)c2ccc(O)c(O)c2)nnc1-c1ccccc1OC	HTRA1 inh 59, mABHD4 FP 29, pPAFAH inh 27 | HTRA1 inh conf 49 | ABHD4 confirm inactive
O=[N+]([O-])c1ccc(O)c2ncccc12	none
Cc1ccc(/C=[N+](\[O-])c2ccc(N(C)C)cc2)c2nsnc12	HTRA1 inh 38, mABHD4 FP 30 (no result: pPAFAH inh) | HTRA1 inh conf inactive | ABHD4 confirm inactive
O=C(Nc1ccccc1)Nc1ccc(Nc2ccccc2)cc1	none (no result: HTRA1 inh)
CCN(CC)c1ccc(/C=N/N(c2ccccc2)c2ccccc2)c(O)c1	none
COc1cccc(/C=N/NC(=O)c2c(C)nc3ccc(Cl)cn23)c1O	HTRA1 inh 62, mABHD4 FP 35 | HTRA1 inh conf 65 | ABHD4 confirm 55
O=[N+]([O-])c1ccccc1C1Nc2cccc3cccc(c23)N1	HTRA1 inh 51, mABHD4 FP 53 | HTRA1 inh conf inactive | ABHD4 confirm 55
NNC(=O)c1cc(O)c(O)c(O)c1	TCR-CD3 inh 57, HTRA1 inh 79, mABHD4 FP 36, pPAFAH inh 30 | HTRA1 inh conf inactive | ABHD4 confirm inactive
CC(=O)C1C(=O)c2c(cccc2[N+](=O)[O-])C1=Nc1ccc(S(N)(=O)=O)cc1 (stereo not drawn)	HTRA1 inh 39, mABHD4 FP 38, pPAFAH inh 25 | HTRA1 inh conf inactive | ABHD4 confirm 34
O=C(O)c1ccc(NC2=C/C(=N/S(=O)(=O)c3cccs3)c3ccccc3C2=O)cc1	HTRA1 inh 42, mABHD4 FP 37 (no result: pPAFAH inh) | HTRA1 inh conf 46 | ABHD4 confirm 78
COC(CN(C)S(=O)(=O)c1cc2c3c(c1)CCC(=O)N3CCC2)OC	none
O=C(NC(=Nc1nc2ccccc2o1)NC(=O)c1ccccc1)c1ccccc1	none
CCN(CC)c1ccc(C(=C2C=CC(=[N+](CC)CC)C=C2)c2ccc(N(CC)CC)cc2)cc1	TCR-CD3 inh 39, HTRA1 inh 83, mABHD4 FP 110, SIAE inh 40 (no result: pPAFAH inh) | HTRA1 inh conf 86 | BSA probe FL 40 | TCR-CD3 inh conf 40 | ABHD4 confirm 125
CCCCCCN1C[C@H](O)[C@@H](n2cc(-c3ccc(F)cc3)nn2)C[C@@H]1c1ccc(C)cc1	none (no result: pPAFAH inh)
COc1cc(/C=N/NC(=O)c2ccc(Cn3cc([N+](=O)[O-])cn3)o2)cc(Br)c1O	none
O=C1C=C(NCCc2cc(Br)c(O)c(Br)c2)C(=O)c2ncccc21	TCR-CD3 inh 26, HTRA1 inh 53, mABHD4 FP 48 (no result: pPAFAH inh) | HTRA1 inh conf 43 | BSA probe FL inactive | TCR-CD3 inh conf 25 | ABHD4 confirm 51
C=CCOc1c(Cl)cc(CNc2ccc(N(C)C)cc2)cc1OC	HTRA1 inh 48, mABHD4 FP 40, pPAFAH inh 25 | HTRA1 inh conf inactive | ABHD4 confirm 45
CCCCC(=O)OCC(=O)C1(O)Cc2c(O)c3c(c(O)c2C(OC2CC(NC(=O)C(F)(F)F)C(O)C(C)O2)C1)C(=O)c1c(OC)cccc1C3=O (stereo not drawn)	none (no result: pPAFAH inh)
O=C(OCc1cn(Cc2ccc(F)cc2)nn1)N1CCCC1	none (no result: TCR-CD3 inh, HTRA1 inh, pPAFAH inh)
Oc1ccccc1N=Cc1c(O)ccc2oc3c(c12)CCCC3	HTRA1 inh 43, mABHD4 FP 30 | HTRA1 inh conf 68 | ABHD4 confirm inactive
CCc1ccc(CNc2ccc3c(c2)ncn3CC)cc1	none
O=C(NCCc1c[nH]c2ccccc12)OCc1cn(Cc2c(F)cccc2F)nn1	none (no result: TCR-CD3 inh, HTRA1 inh, pPAFAH inh)
Nc1ccc2ccccc2c1N=Nc1ccccc1	HTRA1 inh 59, mABHD4 FP 39 (no result: pPAFAH inh) | HTRA1 inh conf 53 | ABHD4 confirm 39
CCCCNC(=O)C1CCCN1C(=O)Nc1cc(Cl)cc(Cl)c1 (stereo not drawn)	none (no result: TCR-CD3 inh, HTRA1 inh, pPAFAH inh)
Cc1ccc(S(=O)(=O)Oc2ccccc2/C=N/NC(N)=S)cc1	none
O=C(Cc1c[nH]c2ccccc12)Nc1ccc(Nc2cccnc2)c(-c2cccc(Cl)c2)c1	none (no result: HTRA1 inh, pPAFAH inh)
NC(=O)NC(=O)C(Nc1ccc(N2CCCCC2)cc1)c1ccccc1 (stereo not drawn)	HTRA1 inh 52, mABHD4 FP 40 | HTRA1 inh conf inactive | ABHD4 confirm inactive
CCNC(=S)Nc1cc(OCC)c(NC(=O)c2ccco2)cc1OCC	none
CCCCSc1nsc(NC(C)=O)n1	none
N#C/C(=C\c1ccc(O)c(O)c1)C(=O)NCCc1ccccc1	HTRA1 inh 71, mABHD4 FP 51, pPAFAH inh 27 | HTRA1 inh conf 93 | ABHD4 confirm 33
Oc1ccc(/C=N/N(c2ccccc2)c2ccccc2)cc1O	HTRA1 inh 57, mABHD4 FP 42, pPAFAH inh 69 | HTRA1 inh conf 97 | ABHD4 confirm inactive
COc1cccc(NC(=O)C2=COCCO2)c1	none
COC(=O)c1ccc(Cn2ccc3ccc(-c4ccc5ccn(Cc6ccccc6)c5c4)cc32)cc1	none (no result: TCR-CD3 inh, HTRA1 inh, pPAFAH inh)
CN(C)c1ccc(N/C=C/C(=O)c2ccco2)cc1	HTRA1 inh 47, mABHD4 FP 44, pPAFAH inh 28 | HTRA1 inh conf inactive | ABHD4 confirm inactive
N#CCC[C@H]1CC[C@]2(CCCN(C(=O)c3ccco3)C2)O1	none (no result: TCR-CD3 inh, HTRA1 inh, pPAFAH inh)
O=[N+]([O-])c1cc(/C=N\Nc2nc(-c3ccccc3)cs2)ccc1O	HTRA1 inh 47, mABHD4 FP 42, pPAFAH inh 31 | HTRA1 inh conf 50 | ABHD4 confirm 61
CC(=O)N1Cc2cc(C(=O)NCC(F)(F)F)nc(-c3cccc(-c4cc5ccccc5o4)c3)c2[C@H]1CCO	none (no result: HTRA1 inh, pPAFAH inh)
N#C/C(=C\c1ccc(O)c(O)c1)C(=O)N1CCc2ccccc21	HTRA1 inh 71, mABHD4 FP 55 | HTRA1 inh conf 86 | ABHD4 confirm inactive
Cc1ccc(N=C2NC(=O)/C(=C\c3ccco3)S2)cc1	none
COC(=O)C1=CN(Cc2ccccc2)C=C(C(=O)OC)C1c1ccc(OC)c(OC)c1	none
Nc1cc2cccnc2cc1Cl	TCR-CD3 inh 19, HTRA1 inh 46, mABHD4 FP 53 (no result: pPAFAH inh) | HTRA1 inh conf inactive | BSA probe FL inactive | TCR-CD3 inh conf inactive | ABHD4 confirm 36
CCOC(=O)[C@@]12CN(C(=O)OC(C)(C)C)CC=C1N(Cc1ccc(OC)cc1)C(=O)[C@H]2CC(=O)N1CCN(C(=O)c2ccco2)CC1	none (no result: TCR-CD3 inh, HTRA1 inh, pPAFAH inh)
CC(CCN1CCC(C(O)(c2ccccc2)c2ccccc2)CC1)Oc1cccc(F)c1 (stereo not drawn)	none (no result: TCR-CD3 inh, HTRA1 inh, pPAFAH inh)

Bioassay records deposited in PubChem BioAssay by The Scripps Research Institute Molecular Screening Center.
